From ChEMBL document CHEMBL4311965, “Antimicrobial activity of amphipathic α,α-disubstituted β-amino amide derivatives against ESBL - CARBA producing multi-resistant bacteria; effect of halogenation, lipophilicity and cationic character” (Eur J Med Chem, 2019)
Converted amounts (≈) assume the structure as drawn.

Experiments:
[1] = test system: Staphylococcus aureus; assay: Antibacterial activity against Staphylococcus aureus ATCC 9144 cultured in MHB medium assessed as no bacterial growth incubated at 37 degC for 24 hrs by microdilution susceptibility test; assay type: functional; conditions: ATCC 9144, 24 h
Outline: (§1)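 Broth microdilution per CLSI M07-A9 with modifications. Inoculum about 2.5–3 x 10⁴ cells/mL in Mueller-Hinton broth, mixed 1:1 with test derivative. DMSO stocks diluted in double-distilled water, final DMSO <1%. Incubation 24 h at 37 °C (20 °C for C. glutamicum). Growth and sterility controls included; oxytetracycline reference.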

[2] = test system: Corynebacterium glutamicum; assay: Antibacterial activity against Corynebacterium glutamicum ATCC 13032 cultured in MHB medium assessed as no bacterial growth incubated at 20 degC for 24 hrs by microdilution susceptibility test; assay type: functional; conditions: ATCC 13032, 24 h; outline: as §1
[3] = test system: Pseudomonas aeruginosa; assay: Antibacterial activity against Pseudomonas aeruginosa PA01 DSM 19880 (ATCC 15692) cultured in MHB medium assessed as no bacterial growth incubated at 37 degC for 24 hrs by microdilution susceptibility test; assay type: functional; conditions: PAO1 DSM 19880 (ATCC 15692); outline: as §1
[4] = Selectivity index, ratio of EC50 for hemolytic activity against human RBC to MIC for antibacterial activity against Staphylococcus aureus ATCC 9144; assay type: toxicity; conditions: human red blood cells (RBC)
Outline: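 Selectivity index is the RBC haemolysis EC50 divided by the MIC against the E. coli or S. aureus reference strain.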

[5] = test system: Staphylococcus aureus; assay: Antibacterial activity against multidrug-resistant Staphylococcus aureus N315 cultured in MHB medium assessed as reduction in bacterial growth incubated for 24 hrs by microdilution susceptibility test; assay type: functional; conditions: N315, 24 h
Outline: (§2)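 Broth microdilution per CLSI M07-A9 (modified). Working solutions made from concentrated DMSO stocks kept at r.t., diluted in double-distilled water, final DMSO <1%. Inoculum 1–1.2 x 10⁶ cells/mL in Mueller-Hinton broth, mixed 1:1 with compound. 37 °C, 24 h, four parallels. Read as OD₆₀₀. Where precipitation left residual OD, the point of major OD decrease was taken as the inhibitory concentration.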

[6] = test system: Staphylococcus aureus; assay: Antibacterial activity against multidrug-resistant Staphylococcus aureus NCTC 10442 cultured in MHB medium assessed as reduction in bacterial growth incubated for 24 hrs by microdilution susceptibility test; assay type: functional; conditions: NCTC 10442, 24 h; outline: as §2
[7] = test system: Staphylococcus aureus; assay: Antibacterial activity against multidrug-resistant Staphylococcus aureus 85/2082 cultured in MHB medium assessed as reduction in bacterial growth incubated for 24 hrs by microdilution susceptibility test; assay type: functional; conditions: 85/2082, 24 h; outline: as §2
[8] = test system: Staphylococcus aureus; assay: Antibacterial activity against multidrug-resistant Staphylococcus aureus IHT 99040 cultured in MHB medium assessed as reduction in bacterial growth incubated for 24 hrs by microdilution susceptibility test; assay type: functional; conditions: IHT 99040, 24 h; outline: as §2
[9] = test system: Enterococcus faecium; assay: Antibacterial activity against multidrug-resistant Enterococcus faecium 50673722 cultured in BHIB medium assessed as reduction in bacterial growth incubated for 24 hrs by microdilution susceptibility test; assay type: functional; conditions: Enterococcus faecium, 50673722, 24 h
Outline: (§3)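 Enterococci grown in Brain Heart Infusion broth, otherwise broth microdilution per CLSI M07-A9 (modified). Concentrated DMSO stocks kept at r.t. and diluted in double-distilled water, final DMSO <1%. Inoculum 1–1.2 x 10⁶ cells/mL mixed 1:1 with compound. 37 °C, 24 h, four parallels. OD₆₀₀ read-out, lowest concentration with no growth.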

[10] = test system: Enterococcus faecium; assay: Antibacterial activity against multidrug-resistant Enterococcus faecium 50901530 cultured in BHIB medium assessed as reduction in bacterial growth incubated for 24 hrs by microdilution susceptibility test; assay type: functional; conditions: Enterococcus faecium, 50901530, 24 h; outline: as §3
[11] = test system: Escherichia coli; assay: Antibacterial activity against multidrug-resistant Escherichia coli 50579417 producing oxcillinase-48 cultured in MHB medium assessed as reduction in bacterial growth incubated for 24 hrs by microdilution susceptibility test; assay type: functional; conditions: Escherichia coli, 50579417, 24 h; outline: as §2
[12] = test system: Escherichia coli; assay: Antibacterial activity against multidrug-resistant Escherichia coli 50639799 producing Verona integron encoded metallo beta-lactamse-29 cultured in MHB medium assessed as reduction in bacterial growth incubated for 24 hrs by microdilution susceptibility test; assay type: functional; conditions: Escherichia coli, 50639799, 24 h; outline: as §2
[13] = test system: Escherichia coli; assay: Antibacterial activity against multidrug-resistant Escherichia coli 50739822 producing New Delhi metallo-beta-lactamase-1 cultured in MHB medium assessed as reduction in bacterial growth incubated for 24 hrs by microdilution susceptibility test; assay type: functional; conditions: Escherichia coli, 50739822, 24 h; outline: as §2
[14] = test system: Escherichia coli; assay: Antibacterial activity against multidrug-resistant Escherichia coli 50857972 producing imipenem-type carbapenemase-26 cultured in MHB medium assessed as reduction in bacterial growth incubated for 24 hrs by microdilution susceptibility test; assay type: functional; conditions: Escherichia coli, 50857972, 24 h; outline: as §2
[15] = test system: Pseudomonas aeruginosa; assay: Antibacterial activity against multidrug-resistant Pseudomonas aeruginosa K34-7 producing Verona integron encoded metallo beta-lactamse-2 cultured in MHB medium assessed as reduction in bacterial growth incubated for 24 hrs by microdilution susceptibility test; assay type: functional; conditions: K34-7, 24 h; outline: as §2
[16] = test system: Pseudomonas aeruginosa; assay: Antibacterial activity against multidrug-resistant Pseudomonas aeruginosa K34-73 producing Verona integron encoded metallo beta-lactamse-4 cultured in MHB medium assessed as reduction in bacterial growth incubated for 24 hrs by microdilution susceptibility test; assay type: functional; conditions: K34-73, 24 h; outline: as §2
[17] = test system: Pseudomonas aeruginosa; assay: Antibacterial activity against multidrug-resistant Pseudomonas aeruginosa K44-24 producing imipenem-type carbapenemase-14 cultured in MHB medium assessed as reduction in bacterial growth incubated for 24 hrs by microdilution susceptibility test; assay type: functional; conditions: K44-24, 24 h; outline: as §2
[18] = test system: Pseudomonas aeruginosa; assay: Antibacterial activity against multidrug-resistant Pseudomonas aeruginosa 50692172 producing New Delhi metallo-beta-lactamase-1 cultured in MHB medium assessed as reduction in bacterial growth incubated for 24 hrs by microdilution susceptibility test; assay type: functional; conditions: Pseudomonas aeruginosa, 50692172, 24 h; outline: as §2
[19] = test system: Pseudomonas aeruginosa; assay: Antibacterial activity against multidrug-resistant Pseudomonas aeruginosa 50692520 producing Verona integron encoded metallo beta-lactamse cultured in MHB medium assessed as reduction in bacterial growth incubated for 24 hrs by microdilution susceptibility test; assay type: functional; conditions: Pseudomonas aeruginosa, 50692520, 24 h; outline: as §2
[20] = test system: Klebsiella pneumoniae; assay: Antibacterial activity against multidrug-resistant Klebsiella pneumoniae K47-25 producing carbapenemase-2 cultured in MHB medium assessed as reduction in bacterial growth incubated for 24 hrs by microdilution susceptibility test; assay type: functional; conditions: K47-25, 24 h; outline: as §2
[21] = test system: Klebsiella pneumoniae; assay: Antibacterial activity against multidrug-resistant Klebsiella pneumoniae 50625602 producing oxcillinase-245 cultured in MHB medium assessed as reduction in bacterial growth incubated for 24 hrs by microdilution susceptibility test; assay type: functional; conditions: Klebsiella pneumoniae, 50625602, 24 h; outline: as §2
[22] = test system: Klebsiella pneumoniae; assay: Antibacterial activity against multidrug-resistant Klebsiella pneumoniae 50667959 producing Verona integron encoded metallo beta-lactamse-1 cultured in MHB medium assessed as reduction in bacterial growth incubated for 24 hrs by microdilution susceptibility test; assay type: functional; conditions: Klebsiella pneumoniae, 50667959, 24 h; outline: as §2
[23] = test system: Acinetobacter baumannii; assay: Antibacterial activity against multidrug-resistant Acinetobacter baumannii K44-35 producing oxcillinase-23 cultured in MHB medium assessed as reduction in bacterial growth incubated for 24 hrs by microdilution susceptibility test; assay type: functional; conditions: K44-35, 24 h; outline: as §2
[24] = test system: Acinetobacter baumannii; assay: Antibacterial activity against multidrug-resistant Acinetobacter baumannii K55-13 producing oxcillinase-24 cultured in MHB medium assessed as reduction in bacterial growth incubated for 24 hrs by microdilution susceptibility test; assay type: functional; conditions: K55-13, 24 h; outline: as §2

SMILES	MIC [1] [µg/mL]	MIC [2] [µg/mL]	MIC [3] [µg/mL]	selectivity ratio [4]	MIC [5] [µg/mL]	MIC [6] [µg/mL]	MIC [7] [µg/mL]	MIC [8] [µg/mL]	MIC [9] [µg/mL]	MIC [10] [µg/mL]	MIC [11] [µg/mL]	MIC [12] [µg/mL]	MIC [13] [µg/mL]	MIC [14] [µg/mL]	MIC [15] [µg/mL]	MIC [16] [µg/mL]	MIC [17] [µg/mL]	MIC [18] [µg/mL]	MIC [19] [µg/mL]	MIC [20] [µg/mL]	other results
NCCNCC(CN)(Cc1ccc(F)c2ccccc12)Cc1ccc(F)c2ccccc12	2 (≈ 4.61 µM)	1 (≈ 2.31 µM)	4 (≈ 9.23 µM)	14	4 (≈ 9.23 µM)	4 (≈ 9.23 µM)	4 (≈ 9.23 µM)	8 (≈ 18.5 µM)	4 (≈ 9.23 µM)	4 (≈ 9.23 µM)	8 (≈ 18.5 µM)	8 (≈ 18.5 µM)	4 (≈ 9.23 µM)	8 (≈ 18.5 µM)	16 (≈ 36.9 µM)	16 (≈ 36.9 µM)	16 (≈ 36.9 µM)	16 (≈ 36.9 µM)	16 (≈ 36.9 µM)	8 (≈ 18.5 µM)	MIC [21]: 8 µg/mL (≈ 18.5 µM); MIC [22]: 8 µg/mL (≈ 18.5 µM); MIC [23]: 8 µg/mL (≈ 18.5 µM); MIC [24]: 16 µg/mL (≈ 36.9 µM)
NCCNC(=O)C(CN)(Cc1cc(C(F)(F)F)cc(C(F)(F)F)c1)Cc1cc(C(F)(F)F)cc(C(F)(F)F)c1	4 (≈ 6.86 µM)	1 (≈ 1.71 µM)	4 (≈ 6.86 µM)	12	16 (≈ 27.4 µM)	16 (≈ 27.4 µM)	16 (≈ 27.4 µM)	8 (≈ 13.7 µM)	8 (≈ 13.7 µM)	4 (≈ 6.86 µM)	16 (≈ 27.4 µM)	16 (≈ 27.4 µM)	16 (≈ 27.4 µM)	8 (≈ 13.7 µM)	> 32	32 (≈ 54.8 µM)	> 32	32 (≈ 54.8 µM)	> 32	32 (≈ 54.8 µM)	MIC [21]: 16 µg/mL (≈ 27.4 µM); MIC [22]: 16 µg/mL (≈ 27.4 µM); MIC [23]: 16 µg/mL (≈ 27.4 µM); MIC [24]: 16 µg/mL (≈ 27.4 µM)
NCCNC(=O)C(CN)(Cc1ccccc1C(F)(F)F)Cc1ccccc1C(F)(F)F	32 (≈ 71.5 µM)	8 (≈ 17.9 µM)	64 (≈ 143 µM)	10	> 32	> 32	> 32	32 (≈ 71.5 µM)	32 (≈ 71.5 µM)	32 (≈ 71.5 µM)	> 32	> 32	> 32	> 32	> 32	> 32	> 32	> 32	> 32	> 32	MIC [21]: > 32 µg/mL; MIC [22]: > 32 µg/mL; MIC [23]: > 32 µg/mL; MIC [24]: > 32 µg/mL
